RGS4 block – RGS4 inhibitors, primary screen, cell-based, HEK293 M3R inducible RGS4, calcium flux; Fluo-4 calcium flux; hits give high values; triggered by carbachol at its EC20; B-score at 10 µM; 310,000 compounds, 0.45% hits; AID 463165, 2010;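 active = B-score, a plate-corrected calcium signal, over three deviations above library mean, with baseline fluorescence within five deviations of library mean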;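 also: RGS4 expression induced by doxycycline in cells with stable M3 receptor; B-score is computed from the integrated fluorescence ratio over baseline after carbachol; higher B-score means a larger calcium signal and so more RGS4 inhibition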
Target sequence (P49798 whole entry, looked up): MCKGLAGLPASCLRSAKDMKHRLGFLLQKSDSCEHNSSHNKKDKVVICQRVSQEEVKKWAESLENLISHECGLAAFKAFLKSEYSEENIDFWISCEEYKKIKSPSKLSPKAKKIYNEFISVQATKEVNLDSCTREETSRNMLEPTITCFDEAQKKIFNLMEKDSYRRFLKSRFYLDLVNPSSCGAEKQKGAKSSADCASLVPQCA
RGS4 pot – RGS4 potentiators or activators, primary screen, cell-based, HEK293 M3R inducible RGS4, calcium flux; carbachol calcium flux Fluo4; hits give low values; B-score at 10 µM; 310,000 compounds, 0.92% hits; AID 463111, 2010;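 active = B-score of the integrated calcium signal more than 4 SD below the library mean, with starting fluorescence not abnormally high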;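 also: negative B-score means reduced calcium response which marks RGS4 activation or potentiation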
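Test system: HEK293 cells with stable M3R and inducible RGS4; also added: carbachol at ECmax as muscarinic agonist stimulus; schedule: dye loading 30 min 37 °C, buffer rest 30 min RT; technique: kinetic calcium fluorescence imaging with Fluo4-AM dye, 2 µM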
MrgX1 PAM – positive allosteric modulators of MrgX1, primary screen, HEK293 cells, Fluo-4 calcium flux; Mas-related G-protein coupled receptor member X1 (Homo sapiens), Q96LB2; FDSS; hits give high values; B-score at 10 µM; 310,000 compounds, 0.63% hits;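 active = plate-corrected calcium response at least 3 library SD above typical, normal starting fluorescence, not activating the receptor alone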;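 also: compound read alongside a low EC10 to EC30 dose of BAM8-22 agonist; peak minus trough fluorescence over baseline measured at the second addition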
Target sequence (Q96LB2 whole entry, looked up): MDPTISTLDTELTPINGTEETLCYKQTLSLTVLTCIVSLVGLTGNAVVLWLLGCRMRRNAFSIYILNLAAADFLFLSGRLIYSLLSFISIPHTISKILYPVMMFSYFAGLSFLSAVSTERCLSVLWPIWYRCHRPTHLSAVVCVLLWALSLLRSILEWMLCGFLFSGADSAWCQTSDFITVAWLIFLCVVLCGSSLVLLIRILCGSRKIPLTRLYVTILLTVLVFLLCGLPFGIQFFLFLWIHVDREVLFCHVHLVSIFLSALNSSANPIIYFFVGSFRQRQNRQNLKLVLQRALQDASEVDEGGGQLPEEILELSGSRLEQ
MrgX1 antagonist – antagonists of human MrgX1 receptor, primary screen, HEK293 cells, Fluo-4 calcium flux; AID 588676, 2011; BAM8-22 antagonism; hits give low values; Mas-related G-protein coupled receptor member X1 (Homo sapiens), Q96LB2; 310,000 compounds, 1.3% hits; B-score at 10 µM;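 active = calcium-response B-score plate-corrected more than 3 library SD below zero, starting fluorescence within 5 deviations, no agonist response on first addition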;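 also: peak minus trough fluorescence over baseline after final BAM8-22 challenge near maximal dose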
MrgX1 agonist – agonists of human MrgX1 receptor, primary screen, HEK293 cells, Fluo-4 calcium flux; Fluo-4 calcium fluorescence, agonist mode; hits give high values; B-score at 10 µM; 310,000 compounds, 0.44% hits; Mas-related G-protein coupled receptor member X1 (Homo sapiens), Q96LB2;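 active = calcium response B-score plate-corrected fluorescence ratio at least 3 library SD, with starting fluorescence B-score inside 5 SD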
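Material – MrgX1-expressing HEK293 cells · Input – 15,000 cells seeded per well · Dosing – compound as first of three additions · Times – overnight seeding, then 1 h dark dye loading · Measured by – kinetic Fluo-4 NW fluorescence of intracellular calcium · Read-out – B-scored fluorescence response ratio · Benchmarks – positive and negative control wells on each plate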
Numbers without * were called inactive; i = inactive; · = no result shown. Sampled rows, rich in hits. Any-hit rate of the full collection: about 3.5%.

SMILES | RGS4 block | RGS4 pot | MrgX1 PAM | MrgX1 antagonist | MrgX1 agonist
COc1ccc2cc([C@H](C)C(=O)N(C)Cc3ccccc3N3CCCC3)ccc2c1 | i | i | i | i | i
COc1ccc(/C=N/Nc2cc(C)nc3ccc(OC)cc23)c(OC)c1 | i | -7.68* | i | i | i
Cc1ccc(S(=O)(=O)N2[C@@H](c3ccc(Cl)cc3)C(C(=O)O)=CC[C@H]2c2cccc(C)c2)cc1 | · | · | i | i | i
O=C1O/C(=C\c2ccccc2)c2ccccc21 | i | i | i | i | i
O=[N+]([O-])c1ccc(N2CCC(=NOCc3ccc(Cl)cc3)CC2)cc1 | i | -8.19* | i | i | i
Nc1[nH]c2cc([N+](=O)[O-])ccc2c1-c1ccccn1 | i | i | i | -7.58* | i
Cn1c(/C(C#N)=C(\O)c2cccc(F)c2)nc2ccccc21 | i | i | i | -5.38* | i
O=c1c2ccccc2nc(COc2ccccc2)n1/N=C/c1ccc(O)c(O)c1 | i | -7.65* | i | i | i
N=C1/C(=C/c2ccc(OCc3ccccc3)cc2)C(=O)N=C2SC(CC(=O)N3CCOCC3)=NN12 | i | i | 9.74* | i | i
Cc1nc(-c2ccc(S(=O)(=O)NCc3ccccn3)s2)cs1 | i | i | i | i | i
O=S(=O)(c1ccc(-c2ccon2)s1)N1CCN(c2ccncc2)CC1 | i | i | i | i | 53.1*
CCC(=NC(C)c1ccccc1)c1c(O)n(C)c(=O)n(C)c1=O (stereo not given) | i | i | i | -7.4* | i
CCOC(=O)C1=C(O)c2ccccc2C(=O)/C1=C\c1ccc(CC)cc1 | i | i | i | -5.96* | i
O=C(c1cc2c(s1)CCCC2)N1CCN(S(=O)(=O)c2ccccc2C(F)(F)F)CC1 | i | i | i | i | i
CCOC(=O)CC1C(=O)NCCN1c1nc2ccc(C)cn2c(=O)c1/C=C1\SC(=S)N(C(C)CC)C1=O (stereo not given) | i | i | i | i | 108*
Cc1cccc(/C=C/C(=O)c2ccc(NC3=NCCCS3)cc2)c1 | i | i | i | i | i
CN1CCN(C(=O)CN(C)S(=O)(=O)c2ccc(F)cc2)CC1 | i | i | i | i | i
Cc1nc(S(=O)(=O)Nc2ccccc2C(=O)NCC2CC2)cn1C | i | i | i | i | i
O=C(O)CC1c2ccccc2C=Cc2ccccc21 | i | i | i | i | i
N/C(COc1ncn(-c2ccccc2)n1)=N\S(=O)(=O)c1ccc(Cl)cc1Cl | i | i | i | i | i
CCN(CC)CCC(C)OC(c1ccccc1)c1ccccc1 (stereo not given) | i | -8.69* | i | i | i
CCOc1ccc(S(=O)(=O)NCCC(=O)NCCc2ccc(C(C)C)cc2)cc1 | i | i | i | i | i
COC(=O)[C@@H]1C(c2c(OC)cc(OC)cc2OC)=NO[C@H]1C(=O)OC | i | i | i | -6.21* | i
CN(C(=O)CCS(=O)(=O)c1cc2c(cc1Cl)NC(=O)CO2)C1CCCCC1 | i | i | i | i | i
Cc1ccc(C(=O)/C=C/c2cc(Br)cc(Br)c2O)o1 | i | i | i | -5.3* | i
SMILES | RGS4 block | RGS4 pot | MrgX1 PAM | MrgX1 antagonist | MrgX1 agonist
CCOc1ccc(N(CC(=O)NCCSCc2ccccc2)S(C)(=O)=O)cc1 | i | i | i | i | i
COC(=O)CN1C(=O)CC(C)(C)Sc2ccccc21 | i | i | i | i | i
Cc1ccccc1OCC(=O)Nc1ccc(N2CCN(C)CC2)c(Cl)c1 | i | -7.91* | i | i | i
O=C(Nc1ccc([N+](=O)[O-])cc1)Nc1ccc(Cl)cc1F | i | i | i | -4.88* | i
O=C(Nc1cc(C(F)(F)F)cc(C(F)(F)F)c1)Nc1cnn(-c2ccc([N+](=O)[O-])cc2)c1C(F)(F)F | i | i | i | -6.96* | i
CCN1/C(=C/C=C/c2oc3ccc4ccccc4c3[n+]2CC)Oc2ccc3ccccc3c21 | i | -8.98* | i | -7.83* | i
CCc1nn2c(=O)c(S(=O)(=O)Nc3ccc(C(C)C)cc3)c(C)nc2s1 | · | · | i | i | i
Cc1cccc(C(=O)Oc2ccc(/C=N/O)cc2)c1 | i | i | 7.66* | i | i
Cc1ccc(CNC(=O)C2CCCN2C(=O)Nc2ccc(C)cc2)cc1 (stereo not given) | i | i | i | i | i
CCc1nnc(NC(=O)C2Cc3ccccc3CN2S(=O)(=O)c2c(C)c(C)cc(C)c2C)s1 (stereo not given) | i | i | i | i | i
Nc1ccc(-n2cnc3cc([N+](=O)[O-])ccc32)cc1 | i | i | i | i | i
N#C/C(=C(/O)CSc1nnc(Cc2cccs2)n1C1CCCCC1)c1nc2ccccc2[nH]1 | i | i | i | i | i
O=C(N/N=C/c1cccnc1)c1cc(Br)ccc1O | i | i | i | i | i
Fc1cccc(Cl)c1CNC(c1ccccc1)c1ccccc1 | i | -7.05* | i | i | i
CCCOc1cccc(-c2cc(C(=O)N/N=C/c3cccnc3)c3ccccc3n2)c1 | i | -8.12* | i | i | i
Cc1cccc(-n2c(N)c(-c3nc4ccccc4n3C)c3nc4ccccc4nc32)c1 | i | -7.46* | i | i | i
Cc1ccccc1Nc1cc2ccccc2c(=O)[nH]1 | i | i | i | i | i
CCOc1ccc(C(=O)CC(=O)C(=O)NCCc2ccc(OC)c(OC)c2)cc1 | i | i | i | i | i
O=C1C(SCCO)=C(SCCO)C(=O)c2ccccc21 | · | · | i | -12.6* | i
Cc1cccc(C(=O)NCCCNC(=O)c2cccnc2)c1 | i | i | i | i | i
C/C(=N\NC(=O)c1ccc(Cn2cc(Br)cn2)o1)c1cccc(NC(=O)C(C)C)c1 | i | i | i | i | i
